Data: ChEMBL document CHEMBL5724801, “EUbOPEN Chemogenomics Library - Multiplex” (2024)
Where “and” joins values, the source holds several entries; their conditions need not be identical. Equal entries are not always repeated.

Test system: HEK-293T
Assay: Multiplex assay against HEK293T
Format: toxicity, cell-based
Settings: human
In short: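 Per cents of healthy-nucleus cells form the tubulin, mitochondrial-mass and membrane-permeability phenotype values. Live cells were stained at seeding with Hoechst33342, BioTracker Green Microtubule Cytoskeleton Dye, MitoTracker Red and Annexin V Alexa Fluor 680. After compound addition they were imaged on a CQ1 microscope at 37°C and 5% CO2, and CellPathfinder machine-learning gating split them into Hoechst high-intensity objects or normal cells, normal cells into healthy, pyknosed or fragmented nuclei, and pyknosed cells into mitotic or apoptotic.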

[1] = 12 h, 1 µM, compound concentration 1 uM
[2] = 12 h, 10 µM, compound concentration 10 uM
[3] = 24 h, 1 µM, compound concentration 1 uM
[4] = 24 h, 10 µM, compound concentration 10 uM
[5] = 48 h, 1 µM, compound concentration 1 uM
[6] = 48 h, 10 µM, compound concentration 10 uM

Structure (SMILES): COc1cc(N2CCN(C)CC2)ccc1Nc1nccc(-c2cn(C)c3cnccc23)n1
- Population Apoptotic (%) [1]: 10.14% and 10.53%
- Population Fragmented Nuclei (%) [1]: 3.23% and 1.83%
- Population Hoechst High Intensity Objects (%) [1]: 0%
- Population Membrane Permeable-Phenotype (%) [1]: 0%
- Population Mitotic Cells (%) [1]: 89.86% and 89.47%
- Population Normal (%) [1]: 100%
- Population Pyknosed Nuclei (%) [1]: 31.8% and 87.16%
- Population Apoptotic (%) [2]: 19.35% and 16.13%
- Population Fragmented Nuclei (%) [2]: 1.59% and 4.51%
- Population Hoechst High Intensity Objects (%) [2]: 0%
- Population Membrane Permeable-Phenotype (%) [2]: 0.4% and 2.94%
- Population Mitotic Cells (%) [2]: 80.65% and 83.87%
- Population Normal (%) [2]: 100%
- Total Cell Count [2]: 314 and 133
- Population Apoptotic (%) [3]: 19.27% and 15.66%
- Population Fragmented Nuclei (%) [3]: 1.54% and 3.91%
- Population Healthy Nuclei (%) [3]: 81.64% and 31.25%
- Population Hoechst High Intensity Objects (%) [3]: 0%
- Population Membrane Permeable-Phenotype (%) [3]: 1.13% and 2.5%
- Population Mitochondria Different-Phenotype (%) [3]: 11.15% and 10%
- Population Mitotic Cells (%) [3]: 80.73% and 84.34%
- Population Normal (%) [3]: 100%
- Population Tubulin-Different-Phenotype (%) [3]: 12.1% and 5%
- Population Apoptotic (%) [4]: 27.27% and 28.81%
- Population Fragmented Nuclei (%) [4]: 2.49% and 1.67%
- Population Healthy Nuclei (%) [4]: 87.23% and 49.17%
- Population Hoechst High Intensity Objects (%) [4]: 0%
- Population Membrane Permeable-Phenotype (%) [4]: 1.07% and 6.78%
- Population Mitochondria Different-Phenotype (%) [4]: 7.5% and 3.39%
- Population Mitotic Cells (%) [4]: 72.73% and 71.19%
- Population Normal (%) [4]: 100%
- Population Tubulin-Different-Phenotype (%) [4]: 26.07% and 10.17%
- Total Cell Count [4]: 321 and 120
- Population Apoptotic (%) [5]: 7.58% and 13.11%
- Population Fragmented Nuclei (%) [5]: 2.6% and 3.77%
- Population Healthy Nuclei (%) [5]: 85.55% and 57.86%
- Population Hoechst High Intensity Objects (%) [5]: 0.09% and 0.62%
- Population Membrane Permeable-Phenotype (%) [5]: 3.57% and 0%
- Population Mitochondria Different-Phenotype (%) [5]: 18.99% and 33.7%
- Population Mitotic Cells (%) [5]: 92.42% and 86.89%
- Population Normal (%) [5]: 99.91% and 99.38%
- Population Apoptotic (%) [6]: 20% and 25%
- Population Fragmented Nuclei (%) [6]: 4.38% and 4.51%
- Population Healthy Nuclei (%) [6]: 87.29% and 74.44%
- Population Hoechst High Intensity Objects (%) [6]: 0%
- Population Membrane Permeable-Phenotype (%) [6]: 2.86% and 0%
- Population Mitochondria Different-Phenotype (%) [6]: 21.24% and 29.29%
- Population Mitotic Cells (%) [6]: 80% and 75%
- Population Normal (%) [6]: 100%
- Population Pyknosed Nuclei (%) [6]: 8.33% and 21.05%

Structure (SMILES): Cc1nc2ccc(Oc3ccc(F)cc3)cc2c(=O)n1C[C@H]1CCCN(C(C)C)C1.Cl
- Population Apoptotic (%) [1]: 40% and 61%
- Population Fragmented Nuclei (%) [1]: 7% and 5%
- Population Healthy Nuclei (%) [1]: 80% and 70%
- Population Membrane Permeable-Phenotype (%) [1]: 0%
- Population Mitochondria Different-Phenotype (%) [1]: 50% and 69%
- Population Mitotic Cells (%) [1]: 60% and 38%
- Population Normal (%) [1]: 93% and 72%
- Population Pyknosed Nuclei (%) [1]: 11% and 24%
- Population Tubulin-Different-Phenotype (%) [1]: 42% and 34%
- Total Cell Count [1]: 381 and 204
- Population Apoptotic (%) [2]: 54% and 61%
- Population Fragmented Nuclei (%) [2]: 7% and 8%
- Population Healthy Nuclei (%) [2]: 78% and 74%
- Population Hoechst High Intensity Objects (%) [2]: 17% and 20%
- Population Membrane Permeable-Phenotype (%) [2]: 0%
- Population Mitochondria Different-Phenotype (%) [2]: 81% and 94%
- Population Mitotic Cells (%) [2]: 45% and 38%
- Population Normal (%) [2]: 82% and 79%
- Population Pyknosed Nuclei (%) [2]: 13% and 17%
- Population Tubulin-Different-Phenotype (%) [2]: 76% and 73%
- Total Cell Count [2]: 405 and 310
- Population Apoptotic (%) [3]: 31% and 37%
- Population Fragmented Nuclei (%) [3]: 11%
- Population Healthy Nuclei (%) [3]: 80% and 72%
- Population Membrane Permeable-Phenotype (%) [3]: 0%
- Population Mitochondria Different-Phenotype (%) [3]: 36% and 52%
- Population Mitotic Cells (%) [3]: 68% and 62%
- Population Normal (%) [3]: 95% and 77%
- Population Pyknosed Nuclei (%) [3]: 8% and 16%
- Population Tubulin-Different-Phenotype (%) [3]: 27% and 20%
- Total Cell Count [3]: 553 and 281
- Population Apoptotic (%) [4]: 49% and 68%
- Population Fragmented Nuclei (%) [4]: 10% and 11%
- Population Healthy Nuclei (%) [4]: 73% and 75%
- Population Hoechst High Intensity Objects (%) [4]: 12% and 23%
- Population Membrane Permeable-Phenotype (%) [4]: 3% and 0%
- Population Mitochondria Different-Phenotype (%) [4]: 67% and 88%
- Population Mitotic Cells (%) [4]: 50% and 31%
- Population Normal (%) [4]: 87% and 76%
- Population Pyknosed Nuclei (%) [4]: 15% and 12%
- Population Tubulin-Different-Phenotype (%) [4]: 70% and 68%
- Total Cell Count [4]: 525 and 334
- Population Apoptotic (%) [5]: 27% and 60%
- Population Fragmented Nuclei (%) [5]: 19% and 13%
- Population Healthy Nuclei (%) [5]: 75% and 80%
- Population Hoechst High Intensity Objects (%) [5]: 1% and 7%
- Population Membrane Permeable-Phenotype (%) [5]: 1% and 0%
- Population Mitochondria Different-Phenotype (%) [5]: 22% and 36%
- Population Mitotic Cells (%) [5]: 72% and 39%
- Population Normal (%) [5]: 98% and 92%
- Population Pyknosed Nuclei (%) [5]: 5% and 6%
- Population Tubulin-Different-Phenotype (%) [5]: 14%
- Total Cell Count [5]: 901 and 380
- Population Apoptotic (%) [6]: 47% and 67%
- Population Fragmented Nuclei (%) [6]: 15% and 17%
- Population Healthy Nuclei (%) [6]: 74% and 72%
- Population Hoechst High Intensity Objects (%) [6]: 11% and 22%
- Population Membrane Permeable-Phenotype (%) [6]: 2% and 0%
- Population Mitochondria Different-Phenotype (%) [6]: 60% and 69%
- Population Mitotic Cells (%) [6]: 52% and 32%
- Population Normal (%) [6]: 88% and 78%
- Population Pyknosed Nuclei (%) [6]: 9%
- Population Tubulin-Different-Phenotype (%) [6]: 62% and 58%
- Total Cell Count [6]: 754 and 459
